Assay type in all cases: functional, cell-based
Assay [1] in a line: Cytotoxicity against human Caov3 cells after 72 hrs by MTT assay. The conditions noted are these: Caov-3, 72 h. Summed up:
(§1)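 Cells grown in RPMI-1640 with 10% FBS, 2 mM L-glutamine and gentamicin; seeded at 1 × 10⁴ cells/well and left to attach overnight at 37 °C, 5% CO₂. Compounds were dissolved in DMSO, diluted into FBS-free medium and tested at 5 × 10⁻⁵, 10⁻⁵, 10⁻⁶ and 10⁻⁷ M for 72 h. MTT was added for 3 h, formazan dissolved in DMSO and read at 590 nm. Triplicates; IC50 derived graphically from % viability loss versus untreated controls.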
Background: Tetrazolium dyes change colour on reduction, which living cells bring about.

The nature of assay [2]: Cytotoxicity against human multi drug resistant subclone KB 8.5 cells after 72 hrs by MTT assay. Summed up: as §1
The subject of assay [3] is A549. The assay can be described thus: Cytotoxicity against human A549 cells after 72 hrs by MTT assay. The conditions noted are these: A549, 72 h. The essentials: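 Compounds were dissolved in DMSO, diluted into FBS-free medium and tested at 5 × 10⁻⁵, 10⁻⁵, 10⁻⁶ and 10⁻⁷ M for 72 h. MTT was added for 3 h, formazan dissolved in DMSO and read at 590 nm. Triplicates; IC50 derived graphically from % viability loss versus untreated controls.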

The nature of assay [4]: Cytotoxicity against human KB3-1 cells after 72 hrs by MTT assay. The conditions noted are these: KB 3-1, 72 h. The essentials: as §1

Data on ten molecules can be found in ChEMBL document CHEMBL1629420, “Structure-cytotoxicity relationship in a series of N-phosphorus substituted E,E-3,5-bis(3-pyridinylmethylene)- and E,E-3,5-bis(4-pyridinylmethylene)piperid-4-ones” (Eur J Med Chem, 2010).

SMILES strings stand for the structures.

In general, IC50 refers to the midpoint of a concentration-inhibition curve. High values mean a need for much substance, low ones inhibition by little substance. Regarding `CN1C/C(=C\c2ccncc2)C(=O)/C(=C/c2ccncc2)C1`, the IC50 turned out to be 5.1 µM in assay [1], 7.4 µM in assay [2], 4.2 µM in assay [3] and 3 µM in assay [4].
On to `CN1C/C(=C\c2cccnc2)C(=O)/C(=C/c2cccnc2)C1`, for which the IC50 in assay [1] is above 20 µM; in assay [2], 40.4 µM; in assay [3] it was above 20 µM; in assay [4] it was 20.2 µM.
As for `O=C1/C(=C/c2cccnc2)CNC/C1=C\c1cccnc1`, the concentration for half-maximal inhibition (IC50) in assay [1] came to 9.2 µM; in assay [2], 30 µM; in assay [3] it was 11.1 µM; in assay [4], 24.4 µM.
For `CCOP(=O)(OCC)N1C/C(=C\c2cccnc2)C(=O)/C(=C/c2cccnc2)C1`, the IC50 came out at 8.1 µM in assay [1], 5.3 µM in assay [2], 10.4 µM in assay [3] and 5 µM in assay [4].
As to `CCOP(=O)(CCN1C/C(=C\c2cccnc2)C(=O)/C(=C/c2cccnc2)C1)OCC`, the IC50 in assay [1], in assay [2], in assay [3] and in assay [4] was above 40 µM throughout.
Turning to `CCOP(=O)(CCCCN1C/C(=C\c2cccnc2)C(=O)/C(=C/c2cccnc2)C1)OCC`, the IC50 was 6.2 µM in assay [1], 9.5 µM in assay [2], 15.4 µM in assay [3] and 6.1 µM in assay [4].
Turning to `O=C1/C(=C/c2ccncc2)CNC/C1=C\c1ccncc1`, the 50% inhibitory concentration (IC50) came to 6 µM in assay [1], 8.5 µM in assay [2], 10.3 µM in assay [3] and 5 µM in assay [4].
The corresponding values for `CCOP(=O)(OCC)N1C/C(=C\c2ccncc2)C(=O)/C(=C/c2ccncc2)C1` are 4.3 µM, 5.1 µM, 8.2 µM and 2.1 µM.
`N[C@@H](Cc1ccc(N(CCCl)CCCl)cc1)C(=O)O` gave an IC50 in assay [1] of 50 µM.
As for `COc1cccc2c1C(=O)c1c(O)c3c(c(O)c1C2=O)C[C@@](O)(C(=O)CO)C[C@@H]3O[C@H]1C[C@H](N)[C@H](O)[C@H](C)O1` [DOXORUBICIN], it took 3.3 µM to reach half-maximal inhibition in assay [2] (IC50).
